Usually IC50 stands for the concentration that gives 50% inhibition. For orientation: fraction unbound means free concentration divided by total concentration. The inhibition is how much of the control response was suppressed. By AUC(0-t) is commonly meant the area under the concentration-time curve up to a stated or last time point. One may read the half-life as the time in which the quantity being followed falls by half. Usually clearance stands for the volume of plasma or blood freed of the substance per unit of time. The bioavailability is the share of a dose that reaches the circulation, judged against a reference dose that is usually intravenous.

Each structure is given as a SMILES string. The source made the active and inactive calls. The calls are words filed in the database; no cut-off is given here. Where only a bound is given, the exact number is not on record here.

Data on seven compounds can be found in ChEMBL document CHEMBL2021852 (ACS Med Chem Lett, 2011).

The target of series [1] is T1, Renin (Homo sapiens, UniProt P00797).
T1 sequence (P00797 whole entry): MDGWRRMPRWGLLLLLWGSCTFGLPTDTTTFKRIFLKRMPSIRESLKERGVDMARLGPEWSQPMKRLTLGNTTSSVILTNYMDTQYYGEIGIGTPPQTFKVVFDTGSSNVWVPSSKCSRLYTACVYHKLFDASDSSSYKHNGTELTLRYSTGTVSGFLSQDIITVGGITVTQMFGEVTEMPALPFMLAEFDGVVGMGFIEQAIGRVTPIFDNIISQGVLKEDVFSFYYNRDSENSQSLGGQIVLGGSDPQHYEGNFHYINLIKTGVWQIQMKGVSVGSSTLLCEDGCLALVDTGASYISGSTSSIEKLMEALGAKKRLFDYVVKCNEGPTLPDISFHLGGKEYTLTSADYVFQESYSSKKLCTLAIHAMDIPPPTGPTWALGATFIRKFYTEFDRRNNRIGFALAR
The series is described as follows: Inhibition of human recombinant renin using DABCYL-gamma-Abu-Ile-His-Pro-Phe-His-Leu-Val-Ile-His-Thr-EDANS as substrate for 60 mins by fluorimetry. A digest of the protocol:
(§1)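 Purified recombinant human renin measured in buffer; each value is the average of at least two replicates.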

Series [2] concerns the target T1, Renin. The series is described as follows: Inhibition of human recombinant renin using H-Asp-Arg-Val-Tyr-Ile-His-Pro-Phe-His-Leu-Val-Ile-His-Asn-OH as substrate assessed as formation of angiotensin1 product after 2 hrs by competive radioimmunoassay. The gist of the method:
as §1

The target of series [3] is T1, Renin. The series is described as follows: Inhibition of renin in human plasma assessed as formation of angiotensin1 product after 90 mins by competitive radioimmunoassay. A digest of the protocol: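 IC50 for renin inhibition determined in the presence of human plasma; each value is the average of at least two replicates.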
A short description of series [4]: Fraction unbound in dog plasma. The format is ADME, cell-free, Canis lupus familiaris.
Series [5] in a line: Fraction unbound in cynomolgus monkey plasma. The class given is ADME, cell-free, Macaca fascicularis.
In series [6] the test system is Salmonella typhimurium. Briefly: Mutagenicity against Salmonella typhimurium in the presence of S9-mix. The class given is toxicity, organism-based. The following applies: salmonella enterica subsp. enterica serovar typhimurium.
The subject of series [7] is Salmonella typhimurium. The series is described as follows: Mutagenicity against Salmonella typhimurium in the absence of S9-mix. The class given is toxicity, organism-based. The following applies: salmonella enterica subsp. enterica serovar typhimurium.
Series [8] deals with L5178Y. The series is described as follows: Genotoxicity against TK-positive mouse L5178Y cells. The class given is toxicity, cell-based.
For series [9], the system named is L5178Y. The series is described as follows: Genotoxicity against TK-negative mouse L5178Y cells. The format is toxicity, cell-based.
The target of series [10] is T2, Cathepsin E (Homo sapiens) (UniProt P14091).
T2 sequence (whole entry): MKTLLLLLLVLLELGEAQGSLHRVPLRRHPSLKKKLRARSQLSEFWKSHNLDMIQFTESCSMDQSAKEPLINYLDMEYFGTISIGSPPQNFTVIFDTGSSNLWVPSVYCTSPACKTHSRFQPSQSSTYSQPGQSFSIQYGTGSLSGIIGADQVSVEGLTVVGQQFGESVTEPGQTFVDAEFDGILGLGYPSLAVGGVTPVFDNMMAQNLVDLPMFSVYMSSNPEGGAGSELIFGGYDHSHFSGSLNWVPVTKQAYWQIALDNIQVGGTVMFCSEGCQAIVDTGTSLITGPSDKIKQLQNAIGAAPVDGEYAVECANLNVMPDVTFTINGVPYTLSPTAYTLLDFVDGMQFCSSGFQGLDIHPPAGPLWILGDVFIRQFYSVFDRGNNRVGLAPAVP
Briefly: Inhibition of human recombinant cathepsin E using Mca-GKPILFFRLK(Dnp)-D-Arg-NH2 as substrate at 10 uM incubated for 10 mins prior to substrate addition measured for 1 hr by FRET analysis.

The target in series [11] is Cathepsin D (Homo sapiens) (UniProt P07339). The series is described as follows: Inhibition of human cathepsin D using Mca-GKPILFFRLK(Dnp)-D-Arg-NH2 as substrate at 10 uM incubated for 10 mins prior to substrate addition measured for 1 hr by FRET analysis.
Cathepsin D (Homo sapiens), sequence (P07339 65-162 limits assumed): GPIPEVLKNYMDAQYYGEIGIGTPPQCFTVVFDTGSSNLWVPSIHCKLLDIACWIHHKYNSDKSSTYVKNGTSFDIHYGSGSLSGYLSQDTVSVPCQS
Cathepsin D (Homo sapiens), sequence (P07339 169-412 limits assumed): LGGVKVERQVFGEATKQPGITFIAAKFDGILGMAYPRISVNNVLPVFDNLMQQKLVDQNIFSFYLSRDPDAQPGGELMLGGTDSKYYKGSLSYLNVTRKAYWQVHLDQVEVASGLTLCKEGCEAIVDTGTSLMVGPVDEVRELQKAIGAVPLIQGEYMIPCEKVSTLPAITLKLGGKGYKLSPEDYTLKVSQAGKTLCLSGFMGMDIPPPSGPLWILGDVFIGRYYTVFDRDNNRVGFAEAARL
For series [12], the target named is Beta-secretase 1 (Homo sapiens) (UniProt P56817). The series is described as follows: Inhibition of BACE using SEVNLDAEFK(Dnp)NH2 as substrate at 10 uM incubated for 10 mins prior to substrate addition measured for 1 hr by FRET analysis.
Beta-secretase 1 (Homo sapiens), sequence (P56817 whole entry): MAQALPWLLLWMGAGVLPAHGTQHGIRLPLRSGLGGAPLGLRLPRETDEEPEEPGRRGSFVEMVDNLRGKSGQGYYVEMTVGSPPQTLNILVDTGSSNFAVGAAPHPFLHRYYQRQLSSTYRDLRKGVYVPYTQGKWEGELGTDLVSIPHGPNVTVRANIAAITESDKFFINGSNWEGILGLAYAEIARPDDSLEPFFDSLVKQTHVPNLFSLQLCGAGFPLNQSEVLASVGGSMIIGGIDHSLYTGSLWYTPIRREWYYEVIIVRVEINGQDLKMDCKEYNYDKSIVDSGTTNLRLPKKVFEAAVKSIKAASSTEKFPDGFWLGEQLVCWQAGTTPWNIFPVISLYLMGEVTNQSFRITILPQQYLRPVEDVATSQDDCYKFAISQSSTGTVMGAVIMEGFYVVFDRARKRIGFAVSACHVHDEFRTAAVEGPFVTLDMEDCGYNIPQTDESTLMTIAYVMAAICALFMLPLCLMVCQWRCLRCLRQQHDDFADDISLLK
Series [13] has as its system Rattus norvegicus. Briefly: Antihypertensive activity in double transgenic rat expressing human renin assessed as reduction in mean arterial blood pressure at 10 mg/kg, po after 24 hrs. The class given is functional, organism-based. Also on record: dose 10 mg/kg. The following applies: Artery. The gist of the method: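 Double transgenic rats expressing human renin and angiotensinogen, with severe hypertension dependent on human renin, received 10 mg/kg orally. Mean arterial pressure was followed over time, including at t = 24 h.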

Series [14] deals with Cytochrome P450 3A4 (Homo sapiens, UniProt P08684). The series is described as follows: Inhibition of CYP3A4 using testosterone as substrate in human liver microsome for 20 mins by HPLC analysis. The format is ADME, microsomes. The gist of the method: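 CYP3A4 inhibition measured in human liver microsomes; IC50 is the average of at least two replicates.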
Cytochrome P450 3A4, sequence (P08684 whole entry): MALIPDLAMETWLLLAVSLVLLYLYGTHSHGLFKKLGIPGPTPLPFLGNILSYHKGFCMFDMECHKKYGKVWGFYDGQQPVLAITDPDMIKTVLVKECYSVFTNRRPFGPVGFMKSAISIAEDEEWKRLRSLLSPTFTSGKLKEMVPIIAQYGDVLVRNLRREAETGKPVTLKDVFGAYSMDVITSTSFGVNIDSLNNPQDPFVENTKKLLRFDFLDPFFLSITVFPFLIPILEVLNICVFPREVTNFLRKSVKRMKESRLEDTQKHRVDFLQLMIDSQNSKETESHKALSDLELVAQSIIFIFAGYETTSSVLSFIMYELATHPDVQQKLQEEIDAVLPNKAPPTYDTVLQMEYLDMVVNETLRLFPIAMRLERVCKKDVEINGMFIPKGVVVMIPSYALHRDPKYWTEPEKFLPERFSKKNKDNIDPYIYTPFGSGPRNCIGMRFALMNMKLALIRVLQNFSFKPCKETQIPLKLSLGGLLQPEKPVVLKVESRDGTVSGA
Series [15] can be described thus: AUC (0 to t) in rat at 10 mg/kg, po. The following applies: plasma. The class given is ADME, organism-based. Also on record: dose 10 mg/kg, route oral. The gist of the method:
(§2)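 Compounds were dosed as fumarate salts in separate intravenous and oral arms. Oral AUC(0–t), IV half-life, IV clearance, Vss and oral bioavailability (F) were derived from the plasma levels.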

Series [16] is described as follows: AUC (0 to t) in dog at 1 mg/kg, po. The class given is ADME, organism-based, Canis lupus familiaris. Also on record: dose 1 mg/kg, route oral. The following applies: plasma. The gist of the method:
as §2

Series [17] can be described thus: Half life in rat at 2 mg/kg, iv. The format is ADME, organism-based. Also on record: dose 2 mg/kg, route intravenous. The following applies: in vivo. The gist of the method: as §2
The nature of series [18]: Half life in cynomolgus monkey at 1 mg/kg, iv. The class given is ADME, organism-based, Macaca fascicularis. Also on record: dose 1 mg/kg, route intravenous. The following applies: in vivo. A digest of the protocol:
as §2

Series [19] is described as follows: Half life in dog at 1 mg/kg, iv. The format is ADME, organism-based, Canis lupus familiaris. More on the design: dose 1 mg/kg, route intravenous. The following applies: in vivo.
The nature of series [20]: Clearance in cynomolgus monkey at 1 mg/kg, iv. The format is ADME, organism-based, Macaca fascicularis. More on the design: dose 1 mg/kg, route intravenous. The following applies: in vivo. The gist of the method:
as §2

A short description of series [21]: Clearance in dog at 1 mg/kg, iv. Also on record: dose 1 mg/kg, route intravenous. The following applies: in vivo. The class given is ADME, organism-based, Canis lupus familiaris.
A short description of series [22]: Oral bioavailability in cynomolgus monkey at 2 mg/kg. The class given is ADME, organism-based, Macaca fascicularis. The following applies: in vivo. The gist of the method: as §2
Series [23] is described as follows: Oral bioavailability in dog at 1 mg/kg. The format is ADME, organism-based, Canis lupus familiaris. The following applies: in vivo. A digest of the protocol: as §2

As for `CN[C@H](CNC(=O)N1CCC[C@@H]([C@@H](OCCNC(=O)OC)c2cccc(Cl)c2)C1)C[C@H]1CCCOC1` [VTP-27999], the figures for the IC50 in series [1], in [2] and in series [3] were 0.47 nM, 0.3 nM and 1.1 nM, respectively. Also, the fraction unbound in series [4] turned out to be 0.22; in [5] it was 0.29. Besides, the Activity entry in [6], in [7], in [8] and in [9] was “Non-toxic” throughout.

In the case of `CN[C@H](CNC(=O)N1CCC[C@@H]([C@@H](OCCNC(=O)OC)c2cccc(Cl)c2)C1)C[C@H]1CCCOC1`, the inhibition in [10], in [11] and in [12] was under 10% in each case. Further, the outcome in [13] was Active.

For `CNC[C@H](CC1CCOCC1)NC(=O)N1CCC[C@@H]([C@@H](OCCNC(=O)OC)c2cccc(Cl)c2)C1`, the IC50 in series [1] is 6.2 nM; in series [2], 1.7 nM; in [3], 13.1 nM; in series [14], over 30000 nM.

`CNC[C@H](C[C@H]1CCCOC1)NC(=O)N1CCC[C@@H]([C@@H](OCCNC(=O)OC)c2cccc(Cl)c2)C1`: the IC50 was 0.56 nM in series [1], 0.42 nM in [2], 0.48 nM in series [3] and 28000 nM in series [14].

Regarding `COCCCC[C@@](O)(c1cccc(Cl)c1F)[C@@H]1CCCN(C(=O)NC[C@@H](N)CC2CCCCC2)C1`, the IC50 in [1] is 2.2 nM; in series [2], 0.27 nM; in series [3], 69 nM; in series [14], 2910 nM.

As to `COCCCOc1cc(C[C@@H](C[C@H](N)[C@@H](O)C[C@H](C(=O)NCC(C)(C)C(N)=O)C(C)C)C(C)C)ccc1OC.COCCCOc1cc(C[C@@H](C[C@H](N)[C@@H](O)C[C@H](C(=O)NCC(C)(C)C(N)=O)C(C)C)C(C)C)ccc1OC.O=C(O)/C=C/C(=O)O` [ALISKIREN FUMARATE], the results for the AUC(0-t) in [15] and in [16] were 21 ng·h/mL and 149 ng·h/mL, respectively. Besides, the half-life in [17] was 39.6 h; in series [18], 14.7 h; in [19], 16.3 h. Moreover, the clearance in [20] came to 2.5 mL/min/kg; in series [21], 11 mL/min/kg. Besides, the results for the bioavailability in series [22] and in series [23] were 1.4% and 11%, respectively.

For `CNC[C@H](C[C@@H]1CCCOC1)NC(=O)N1CCC[C@@H]([C@@H](OCCNC(=O)OC)c2cccc(Cl)c2)C1`, the IC50 in [1] was 5.5 nM; in series [2], 2.7 nM; in series [3] it was 4.5 nM.
